Measured values taken from ChEMBL document CHEMBL1157624, “Targeting Alzheimer's disease: Novel indanone hybrids bearing a pharmacophoric fragment of AP2238” (Bioorg Med Chem, 2010).

Assays:
[1] = species: Homo sapiens; experiment: Selectivity ratio of IC50 for human BuChE to human recombinant AChE
Method in brief: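 Ellman assay in 0.1 M potassium phosphate pH 8.0 with 340 µM DTNB, enzyme at 0.02 unit/mL: human recombinant AChE with 550 µM acetylthiocholine, serum-derived human BuChE with 550 µM butyrylthiocholine. Compounds preincubated with enzyme 20 min at 37 °C. IC50 from five-point curves run in triplicate, mean of two experiments. Ratio = IC50 BuChE / IC50 AChE.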

[2] = target: T1, Acetylcholinesterase (Homo sapiens, UniProt P22303); experiment: Inhibition of human recombinant AChE preincubated for 20 mins before substrate addition by Ellman's method
T1 sequence (P22303 whole entry): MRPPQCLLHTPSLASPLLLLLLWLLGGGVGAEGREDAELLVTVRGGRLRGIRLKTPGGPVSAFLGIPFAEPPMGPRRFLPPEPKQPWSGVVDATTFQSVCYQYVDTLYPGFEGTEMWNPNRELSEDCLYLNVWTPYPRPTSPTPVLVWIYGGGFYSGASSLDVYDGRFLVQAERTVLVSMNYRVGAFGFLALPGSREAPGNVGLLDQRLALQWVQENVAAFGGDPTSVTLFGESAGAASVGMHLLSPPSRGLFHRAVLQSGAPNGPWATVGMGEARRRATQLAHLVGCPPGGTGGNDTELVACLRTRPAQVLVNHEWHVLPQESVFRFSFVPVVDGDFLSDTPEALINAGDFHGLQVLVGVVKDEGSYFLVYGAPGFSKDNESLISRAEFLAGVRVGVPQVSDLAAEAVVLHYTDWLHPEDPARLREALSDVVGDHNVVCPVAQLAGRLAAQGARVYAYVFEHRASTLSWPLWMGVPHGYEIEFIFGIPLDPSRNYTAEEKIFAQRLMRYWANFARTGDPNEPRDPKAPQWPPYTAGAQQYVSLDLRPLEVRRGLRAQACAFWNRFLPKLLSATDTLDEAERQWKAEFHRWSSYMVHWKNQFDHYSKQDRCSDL

[3] = target: Cholinesterase (Homo sapiens, UniProt P06276); experiment: Inhibition of human BuChE preincubated for 20 mins before substrate addition by Ellman's method
Sequence of Cholinesterase (P06276 whole entry): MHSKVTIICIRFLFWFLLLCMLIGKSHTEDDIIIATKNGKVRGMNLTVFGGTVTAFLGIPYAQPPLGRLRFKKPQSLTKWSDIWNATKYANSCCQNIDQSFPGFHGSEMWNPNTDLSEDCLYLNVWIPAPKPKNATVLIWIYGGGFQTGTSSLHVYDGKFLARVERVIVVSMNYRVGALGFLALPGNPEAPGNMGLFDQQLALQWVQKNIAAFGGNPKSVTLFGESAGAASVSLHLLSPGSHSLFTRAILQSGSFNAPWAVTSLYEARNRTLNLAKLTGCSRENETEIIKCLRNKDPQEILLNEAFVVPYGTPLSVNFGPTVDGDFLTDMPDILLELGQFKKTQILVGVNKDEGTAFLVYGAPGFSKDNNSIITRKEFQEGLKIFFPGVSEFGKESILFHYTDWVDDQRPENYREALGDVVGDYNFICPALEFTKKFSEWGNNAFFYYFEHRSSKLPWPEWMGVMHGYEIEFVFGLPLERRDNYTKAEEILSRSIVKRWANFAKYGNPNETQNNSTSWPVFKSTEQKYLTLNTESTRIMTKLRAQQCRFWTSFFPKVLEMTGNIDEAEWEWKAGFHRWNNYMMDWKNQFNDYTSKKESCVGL
Method in brief: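 Ellman assay using BuChE from human serum at 0.02 unit/mL in 0.1 M potassium phosphate pH 8.0 with 340 µM DTNB. Compound and enzyme preincubated 20 min at 37 °C, then 550 µM butyrylthiocholine iodide added. Blank lacks enzyme. Five concentrations chosen to give 20–80% inhibition, each in triplicate. IC50 read graphically from log concentration vs % inhibition. Mean of two independent measurements.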

[4] = Inhibition of amyloid beta (1-42) self-aggregation at 10 uM after 24 hrs by thioflavin T-based fluorometric assay
Method in brief: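 Abeta42 from stable 500 µM stock, incubated at final 50 µM in 10 mM phosphate buffer pH 8.0 with 10 mM NaCl, 30 °C for 24 h, with or without compound at 10 µM. Diluted into 50 mM glycine–NaOH pH 8.5 with 1.5 µM thioflavin T. Fluorescence read by 300 s scan at ex 446/em 490 nm, plateau values averaged after ThT background subtraction. % inhibition taken from ± inhibitor intensity ratio.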

[5] = target: T1, Acetylcholinesterase; experiment: Inhibition of human recombinant AChE-induced amyloid beta (1-40) aggregation at 100 uM by thioflavin T fluorescence assay
Method in brief: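 Abeta40, lyophilised from HFIP and dissolved in DMSO, held at final 230 µM. Co-incubated with human recombinant AChE at final 2.30 µM (Abeta:AChE 100:1), with or without inhibitor at final 100 µM. Incubation 24 h at room temperature in 0.215 M sodium phosphate pH 8.0, run in duplicate. ThT read in glycine–NaOH pH 8.5 at ex 446/em 490 nm, subtracting ThT and AChE background. % inhibition = 100 − (IFi/IFo × 100).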

[6] = target: T1, Acetylcholinesterase; experiment: Inhibition of human recombinant AChE-mediated hydrolysis of acetylcholine by Lineweaver-Burke plot analysis
Method in brief: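 Steady-state kinetics on human recombinant AChE with acetylthiocholine as substrate at low concentrations (0.60–0.06 mM) and inhibitor at increasing concentrations (range 0–50 nM). Initial velocities were plotted as 1/v versus 1/[ATCh]. Plots were fitted by weighted least squares, taking the variance of v as a constant percentage of v, to estimate the competitive inhibition constant Ki.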

Row | Structure (SMILES) | Ratio IC50 [1] | IC50 [2] [µM] | IC50 [3] [µM] | inhibition [4] [%] | inhibition [5] [%] | Ki [6] [µM]
1 | CCN(Cc1ccccc1)Cc1ccc(/C=C2\Cc3ccc(OC)cc3C2=O)cc1 | 19.9 | 4.93 | 98.1 | – | – | –
2 | CCN(CC)CCCCOc1ccc2c(c1)C/C(=C\c1ccc(CN(C)Cc3ccccc3)cc1)C2=O | 5.8 | 3.95 | 22.9 | – | – | –
3 | CCN(CC)CCCCCOc1ccc2c(c1)CC/C(=C\c1ccc(CN(C)Cc3ccccc3)cc1)C2=O | 144 | 0.056 | 8.05 | 26.4 | 42.9 | –
4 | COc1cc2c(cc1OC)C(=O)C(CC1CCN(Cc3ccccc3)CC1)C2 (stereo not given) | – | – | – | < 5 | – | –
5 | COc1ccc2c(c1)CC/C(=C\c1ccc(CN(C)Cc3ccccc3)cc1)C2=O | 820 | 0.11 | 90.3 | – | – | –
6 | COc1cc2cc(-c3ccc(CN(C)Cc4ccccc4)cc3)c(=O)oc2cc1OC | 1110 | – | – | < 5 | – | –
7 | CCN(CC)CCCCCOc1ccc2c(c1)C(=O)/C(=C/c1ccc(CN(C)Cc3ccccc3)cc1)C2 | 14.2 | 0.19 | 2.7 | 27.7 | 29.7 | –
8 | CCN(CC)CCCCOc1ccc2c(c1)C(=O)/C(=C/c1ccc(CN(C)Cc3ccccc3)cc1)C2 | 3.95 | 0.89 | 3.52 | – | – | –
9 | CCN(CC)CCCOc1ccc2c(c1)C(=O)/C(=C/c1ccc(CN(C)Cc3ccccc3)cc1)C2 | 9.01 | 1.32 | 11.9 | – | – | –
10 | CCN(CC)CCCCCCOc1ccc2c(c1)C(=O)/C(=C/c1ccc(CN(C)Cc3ccccc3)cc1)C2 | 53.9 | 0.38 | 20.5 | – | – | –
11 | COc1ccc2c(c1)C(=O)/C(=C/c1ccc(CN(C)Cc3ccccc3)cc1)CC2 | 25.1 | 5.38 | 135 | – | – | –
12 | CN(Cc1ccccc1)Cc1ccc(/C=C2\Cc3ccc(OCCCCN4CCCCC4)cc3C2=O)cc1 | 55.5 | 0.18 | 10 | – | – | –
13 | CCN(CC)CCCCCCCOc1ccc2c(c1)C(=O)/C(=C/c1ccc(CN(C)Cc3ccccc3)cc1)C2 | 64.7 | 0.51 | 33 | – | – | –
14 | COc1cc2c(cc1OC)C(=O)/C(=C/c1ccc(CN(C)Cc3ccccc3)cc1)C2 | 126 | 1.14 | 144 | – | – | –
15 | CCN(CC)CCCOc1ccc2c(c1)C/C(=C\c1ccc(CN(C)Cc3ccccc3)cc1)C2=O | 7.08 | 1.61 | 11.4 | – | – | –
16 | CN(Cc1ccccc1)Cc1ccc(/C=C2\Cc3ccccc3C2=O)cc1 | 2.55 | 11.7 | 29.9 | – | – | –
17 | CN(Cc1ccccc1)Cc1ccc(/C=C2\CCc3cc(OCCCCCN4CCCCC4)ccc3C2=O)cc1 | 96.3 | 0.052 | 5.01 | 26.9 | 48.3 | 0.0611
18 | CCN(CC)CCOc1ccc2c(c1)C(=O)/C(=C/c1ccc(CN(C)Cc3ccccc3)cc1)C2 | 7.77 | 1.53 | 11.9 | – | – | –
19 | COc1ccc2c(c1)C(=O)/C(=C/c1ccc(CN(C)Cc3ccccc3)cc1)C2 | 12.6 | 0.63 | 7.93 | < 5 | < 5 | –
20 | COc1cc2c(cc1OC)C(=O)/C(=C/c1ccc(CN(C)Cc3ccccc3)cc1)CC2 | 404 | 0.18 | 72.8 | – | – | –
21 | CCN(CC)CCOc1ccc2c(c1)C/C(=C\c1ccc(CN(C)Cc3ccccc3)cc1)C2=O | 7.76 | 2.9 | 22.5 | – | – | –
22 | COc1ccc2c(c1)C/C(=C\c1ccc(CN(C)Cc3ccccc3)cc1)C2=O | 0.73 | 28.7 | 21.1 | – | – | –
23 | CN(Cc1ccccc1)Cc1ccc(/C=C2\Cc3ccc(OCCCCN4CCOCC4)cc3C2=O)cc1 | 112 | 0.89 | 99.8 | – | – | –
24 | CN(Cc1ccccc1)Cc1ccc(/C=C2\Cc3ccc(OCCCCCN4CCCCC4)cc3C2=O)cc1 | 38.5 | 0.2 | 7.7 | 27.9 | 46.8 | –
